We go through seven compounds from ChEMBL document CHEMBL6074702, “Discovery of 4-(5-Membered)Heteroarylether-6-methylpicolinamide Negative Allosteric Modulators of Metabotropic Glutamate Receptor Subtype 5” (ACS Med Chem Lett, 2024).

Data set [1] in a line: Unbound fraction in rat plasma at 5 uM incubated for 6 hrs by equilibrium dialysis based LC-MS/MS analysis. The format is ADME, cell-free. The method, boiled down: (§1)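 Equilibrium dialysis of plasma spiked at 5 μM final against DPBS, in triplicate, 6 h at 37 °C. Samples were matrix-matched, acetonitrile-extracted with carbamazepine as internal standard, and analyzed by LC-MS/MS. fu = buffer-side/plasma-side analyte:IS peak area ratio, mean of 3 replicates.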
(In general: Equilibrium dialysis compares concentrations on both sides of a semipermeable membrane.)

Data set [2] in a line: Ratio of unbound drug concentration in Sprague-Dawley rat brain to plasma at 0.2 mg/kg, iv measured after 0.25 hrs by LC-MS/MS analysis. The class given is ADME, organism-based. The gist of the method:
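Male Sprague Dawley rats (n = 1) received a single IV dose through a jugular catheter, formulated in 10% ethanol/40% PEG400/50% DMSO at 0.5 mL/kg. Terminal plasma (K2EDTA) and whole brain were taken at 15 min. Brain was homogenized in isopropanol:water 7:3. Samples were acetonitrile-precipitated with carbamazepine as internal standard and quantified by LC-MS/MS against a plasma standard curve, with dilution correction.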

Data set [3] can be described thus: Unbound fraction in rat brain at 1 uM incubated for 6 hrs by equilibrium dialysis based LC-MS/MS analysis. The format is ADME, tissue-based. The gist of the method:
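Naïve rat brain was homogenized in DPBS (1:3 w/w) and dialyzed against DPBS at 1 μM final, in triplicate, 6 h at 37 °C. Quantification was by LC-MS/MS. Diluted fu2 = buffer/homogenate peak area ratio, corrected to undiluted fu using the 1/4 dilution equation; mean of 3 replicates.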

A short description of data set [4]: Unbound fraction in human plasma at 5 uM incubated for 6 hrs by equilibrium dialysis based LC-MS/MS analysis. The class given is ADME, cell-free. The method, boiled down: as §1
Data set [5] in a line: Drug metabolism in cryopreserved rat Hepatocyte assessed as amide hydrolysis mediated metabolite formation at 10 uM measured after 4 hrs. The class given is ADME, cell-based. Conditions: hepatocytes. The gist of the method: (§2)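 Rat, dog, monkey and human hepatocytes were incubated with 10 μM compound and sampled at 0 and 4 h. Metabolites were tentatively identified by accurate-mass LC-MS (observed m/z). Retention times were taken from MS extracted ion chromatograms.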

The target in data set [6] is Metabotropic glutamate receptor 7 (Homo sapiens) (UniProt Q14831). Kind of data set: Negative allosteric modulation of human mGlu7 receptor expressed in HEK293-A co-expressing Galpha15 assessed as inhibition of DL-AP4 induced-calcium mobilization preincubated for 140 sec followed by DL-AP4 addition at EC20 concentration for 125 sec and measured after 90 sec addition of glutamate at EC80 concentration by Fluo-4 AM dye based fluorescence assay. Conditions: time 355.0 sec. The class given is functional, cell-based. The gist of the method: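 HEK293 cells stably co-expressing human mGlu7 and mouse Gα15 were plated at 15,000/well in dialyzed-FBS medium and grown overnight at 37 °C. They were loaded with Fluo-4-AM (final 1.15 μM) for 50 min at RT, then read at RT in a triple-add assay with DL-AP4 as agonist. Compounds were run as 10-point 1:3 curves; ex 480/em 530 nm. Data were normalized to maximal agonist response and fitted to a four-parameter logistic equation.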
Sequence of Metabotropic glutamate receptor 7 (Homo sapiens) (Q14831 whole entry): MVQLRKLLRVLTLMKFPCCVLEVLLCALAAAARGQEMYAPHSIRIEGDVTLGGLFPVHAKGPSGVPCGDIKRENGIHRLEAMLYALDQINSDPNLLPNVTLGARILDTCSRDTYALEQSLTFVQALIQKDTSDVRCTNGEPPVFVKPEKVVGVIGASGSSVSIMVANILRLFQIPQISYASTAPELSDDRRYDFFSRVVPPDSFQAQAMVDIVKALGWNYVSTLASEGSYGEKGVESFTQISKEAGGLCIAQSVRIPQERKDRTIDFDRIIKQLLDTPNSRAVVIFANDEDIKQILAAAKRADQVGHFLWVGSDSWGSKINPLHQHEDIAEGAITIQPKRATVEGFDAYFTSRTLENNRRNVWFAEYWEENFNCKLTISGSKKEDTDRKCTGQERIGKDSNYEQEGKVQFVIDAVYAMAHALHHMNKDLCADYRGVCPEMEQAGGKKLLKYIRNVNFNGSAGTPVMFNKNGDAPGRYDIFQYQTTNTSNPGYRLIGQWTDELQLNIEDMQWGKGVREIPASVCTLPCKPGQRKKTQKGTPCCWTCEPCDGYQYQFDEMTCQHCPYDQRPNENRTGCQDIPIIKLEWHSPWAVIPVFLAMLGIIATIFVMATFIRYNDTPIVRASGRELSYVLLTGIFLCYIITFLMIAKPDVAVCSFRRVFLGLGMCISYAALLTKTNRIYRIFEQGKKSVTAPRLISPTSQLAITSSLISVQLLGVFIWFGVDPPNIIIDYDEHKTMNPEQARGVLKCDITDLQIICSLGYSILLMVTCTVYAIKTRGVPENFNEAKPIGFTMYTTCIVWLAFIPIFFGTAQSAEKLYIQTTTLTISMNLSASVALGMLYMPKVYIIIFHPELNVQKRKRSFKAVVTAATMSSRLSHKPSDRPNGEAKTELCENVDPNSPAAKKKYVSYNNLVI

The target in data set [7] is Metabotropic glutamate receptor 4 (Homo sapiens) (UniProt Q14833). Kind of data set: Negative allosteric modulation of human mGlu4 receptor expressed in CHO cells co-expressing Gqi5 assessed as inhibition of glutamate induced calcium mobilization preincubated for 142 sec followed by glutamate addition at EC20 concentration for 120 sec and measured after 40 sec addition of glutamate at EC80 concentration by Fluo-4 AM dye based fluorescence assay relative to glutamate. The class given is functional, cell-based. Particulars: time 302.0 sec.
Sequence of Metabotropic glutamate receptor 4 (Homo sapiens) (Q14833 whole entry): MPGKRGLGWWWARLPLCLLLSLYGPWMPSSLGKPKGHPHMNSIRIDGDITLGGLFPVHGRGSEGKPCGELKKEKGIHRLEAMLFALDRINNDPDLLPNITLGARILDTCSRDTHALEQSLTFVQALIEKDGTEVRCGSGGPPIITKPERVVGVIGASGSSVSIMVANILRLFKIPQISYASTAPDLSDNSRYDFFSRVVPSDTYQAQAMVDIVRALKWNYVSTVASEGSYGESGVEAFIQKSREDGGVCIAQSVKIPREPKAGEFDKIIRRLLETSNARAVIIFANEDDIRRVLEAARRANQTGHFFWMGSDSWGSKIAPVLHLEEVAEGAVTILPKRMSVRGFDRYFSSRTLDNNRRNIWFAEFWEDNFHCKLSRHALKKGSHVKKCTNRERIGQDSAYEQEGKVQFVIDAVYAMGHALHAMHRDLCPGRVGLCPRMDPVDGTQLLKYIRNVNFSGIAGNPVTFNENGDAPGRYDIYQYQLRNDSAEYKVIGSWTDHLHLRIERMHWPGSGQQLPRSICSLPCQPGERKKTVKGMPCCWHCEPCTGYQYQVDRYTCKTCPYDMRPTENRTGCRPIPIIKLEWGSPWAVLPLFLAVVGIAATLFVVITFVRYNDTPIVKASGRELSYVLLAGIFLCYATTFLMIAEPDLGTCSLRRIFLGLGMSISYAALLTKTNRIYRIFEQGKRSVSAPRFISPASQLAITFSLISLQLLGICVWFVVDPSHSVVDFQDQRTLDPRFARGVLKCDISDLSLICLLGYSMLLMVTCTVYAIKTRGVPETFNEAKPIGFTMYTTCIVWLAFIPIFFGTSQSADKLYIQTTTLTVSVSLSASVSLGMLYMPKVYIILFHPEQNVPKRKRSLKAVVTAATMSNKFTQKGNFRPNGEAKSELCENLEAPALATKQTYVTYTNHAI

Data set [8] deals with Metabotropic glutamate receptor 1 (Homo sapiens) (UniProt Q13255). Kind of data set: Negative allosteric modulation of tetracycline-inducible human mGlu1 receptor expressed in human T-REx-293 cells by calcium mobilization assay. The class given is functional, cell-based. Background: A change in cytosolic calcium serves as a functional read-out for many receptors and channels.
Sequence of Metabotropic glutamate receptor 1 (Homo sapiens) (Q13255 19-1194 limits assumed): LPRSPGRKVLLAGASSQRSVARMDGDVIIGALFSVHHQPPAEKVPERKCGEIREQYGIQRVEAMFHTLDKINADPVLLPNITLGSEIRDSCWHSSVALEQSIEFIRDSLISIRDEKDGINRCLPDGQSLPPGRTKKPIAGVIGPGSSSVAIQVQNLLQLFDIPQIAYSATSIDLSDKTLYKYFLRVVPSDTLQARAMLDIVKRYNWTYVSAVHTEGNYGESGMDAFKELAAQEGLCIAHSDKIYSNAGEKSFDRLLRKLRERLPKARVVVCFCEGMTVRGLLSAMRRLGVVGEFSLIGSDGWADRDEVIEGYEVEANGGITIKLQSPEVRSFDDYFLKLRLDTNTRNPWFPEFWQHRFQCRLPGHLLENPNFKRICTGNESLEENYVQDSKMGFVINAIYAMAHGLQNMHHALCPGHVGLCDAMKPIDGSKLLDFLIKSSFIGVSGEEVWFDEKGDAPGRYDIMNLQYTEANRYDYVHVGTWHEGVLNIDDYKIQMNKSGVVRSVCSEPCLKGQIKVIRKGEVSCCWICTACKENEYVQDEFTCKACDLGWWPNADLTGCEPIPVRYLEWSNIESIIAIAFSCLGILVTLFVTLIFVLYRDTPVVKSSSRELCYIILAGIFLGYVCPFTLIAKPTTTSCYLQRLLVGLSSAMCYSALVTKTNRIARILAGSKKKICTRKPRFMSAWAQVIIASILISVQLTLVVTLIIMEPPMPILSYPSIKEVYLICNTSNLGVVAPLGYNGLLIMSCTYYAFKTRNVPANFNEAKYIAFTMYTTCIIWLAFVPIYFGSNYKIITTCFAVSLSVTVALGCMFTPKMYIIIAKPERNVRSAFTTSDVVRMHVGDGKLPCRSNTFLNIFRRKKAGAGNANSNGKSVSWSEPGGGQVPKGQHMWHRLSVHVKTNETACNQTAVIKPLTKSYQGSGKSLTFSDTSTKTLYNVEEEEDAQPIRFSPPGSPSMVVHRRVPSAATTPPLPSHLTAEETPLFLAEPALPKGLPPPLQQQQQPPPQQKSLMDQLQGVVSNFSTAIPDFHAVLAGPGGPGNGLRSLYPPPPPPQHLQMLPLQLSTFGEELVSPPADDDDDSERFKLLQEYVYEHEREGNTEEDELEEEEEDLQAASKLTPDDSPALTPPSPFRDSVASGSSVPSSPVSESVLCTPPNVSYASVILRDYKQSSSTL

Data set [9] can be described thus: Drug metabolism in cryopreserved dog Hepatocyte assessed as amide hydrolysis mediated metabolite formation at 10 uM measured after 4 hrs. The class given is ADME, cell-based, Canis lupus familiaris. Particulars: hepatocytes. The gist of the method: as §2
The nature of data set [10]: Drug metabolism in cryopreserved human Hepatocyte assessed as amide hydrolysis mediated metabolite formation at 10 uM measured after 4 hrs. The format is ADME, cell-based. Conditions: hepatocytes. The gist of the method:
as §2

Data set [11] deals with Metabotropic glutamate receptor 8 (Homo sapiens) (UniProt O00222). Kind of data set: Negative allosteric modulation of human mGlu8 expressed in HEK293-A assessed as inhibition of glutamate induced-calcium mobilization preincubated for 140 sec followed by glutamate addition at EC20 concentration for 125 sec and measured after 90 sec addition of glutamate at EC80 concentration by Fluo-4 AM dye based fluorescence assay. Particulars: time 355.0 sec. The class given is functional, cell-based. The method, boiled down:
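HEK293 cells stably co-expressing human mGlu8 and mouse Gα15 were plated at 15,000/well and grown overnight. Fluo-4-AM (final 1.15 μM) was loaded for 50 min at 37 °C, […]. The FDSS run was at RT: compound, then glutamate EC20, then EC80 additions. Compounds were run as 10-point 1:3 curves; ex 480/em 530 nm. Data were normalized to glutamate ECmax and fitted to a four-parameter logistic equation.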

Data set [12] has as its target Metabotropic glutamate receptor 2 (Homo sapiens) (UniProt Q14416). Description: Negative allosteric modulation of human mGlu2 receptor expressed in HEK293 cells harboring GIRK by thallium flux assay. The class given is cell-based.
Data set [13] in a line: Drug metabolism in cryopreserved cynomolgus monkey Hepatocyte assessed as amide hydrolysis mediated metabolite formation at 10 uM measured after 4 hrs. Particulars: hepatocytes. The class given is ADME, cell-based, Macaca fascicularis. The method, boiled down: as §2
The target in data set [14] is Metabotropic glutamate receptor 3 (Homo sapiens) (UniProt Q14832). Description: Negative allosteric modulation of human mGlu3 receptor expressed in HEK293 cells harboring GIRK assessed as maximal inhibition response by thallium flux assay relative to glutamate. The format is cell-based. Conditions: filed as negative allosteric modulator.
Sequence of Metabotropic glutamate receptor 3 (Homo sapiens) (Q14832 23-879 limits assumed): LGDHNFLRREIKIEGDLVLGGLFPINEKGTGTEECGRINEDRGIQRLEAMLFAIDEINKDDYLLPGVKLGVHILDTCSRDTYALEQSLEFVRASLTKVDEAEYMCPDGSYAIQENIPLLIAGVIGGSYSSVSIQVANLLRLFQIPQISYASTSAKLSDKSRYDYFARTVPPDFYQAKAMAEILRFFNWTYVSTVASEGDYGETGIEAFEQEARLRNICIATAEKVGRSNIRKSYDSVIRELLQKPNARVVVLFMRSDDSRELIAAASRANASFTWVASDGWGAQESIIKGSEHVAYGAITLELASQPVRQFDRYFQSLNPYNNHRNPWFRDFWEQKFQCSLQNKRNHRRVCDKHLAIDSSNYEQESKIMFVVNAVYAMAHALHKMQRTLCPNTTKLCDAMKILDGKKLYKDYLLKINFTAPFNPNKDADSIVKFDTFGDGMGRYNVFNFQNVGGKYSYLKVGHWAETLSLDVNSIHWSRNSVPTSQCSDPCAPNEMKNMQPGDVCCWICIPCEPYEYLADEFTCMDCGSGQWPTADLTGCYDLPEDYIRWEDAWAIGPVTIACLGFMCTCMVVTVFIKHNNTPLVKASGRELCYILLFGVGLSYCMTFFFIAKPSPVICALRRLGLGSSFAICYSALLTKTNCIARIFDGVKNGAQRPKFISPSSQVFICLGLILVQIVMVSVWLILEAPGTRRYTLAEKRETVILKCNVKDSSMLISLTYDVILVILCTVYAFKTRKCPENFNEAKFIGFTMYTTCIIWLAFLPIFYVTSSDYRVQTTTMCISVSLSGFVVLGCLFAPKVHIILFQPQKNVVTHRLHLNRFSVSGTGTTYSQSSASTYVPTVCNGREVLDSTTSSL

Activity calls are given as the source filed them. No cut-off for these calls is given here.

Sequence of Metabotropic glutamate receptor 8 (Homo sapiens) (O00222 whole entry): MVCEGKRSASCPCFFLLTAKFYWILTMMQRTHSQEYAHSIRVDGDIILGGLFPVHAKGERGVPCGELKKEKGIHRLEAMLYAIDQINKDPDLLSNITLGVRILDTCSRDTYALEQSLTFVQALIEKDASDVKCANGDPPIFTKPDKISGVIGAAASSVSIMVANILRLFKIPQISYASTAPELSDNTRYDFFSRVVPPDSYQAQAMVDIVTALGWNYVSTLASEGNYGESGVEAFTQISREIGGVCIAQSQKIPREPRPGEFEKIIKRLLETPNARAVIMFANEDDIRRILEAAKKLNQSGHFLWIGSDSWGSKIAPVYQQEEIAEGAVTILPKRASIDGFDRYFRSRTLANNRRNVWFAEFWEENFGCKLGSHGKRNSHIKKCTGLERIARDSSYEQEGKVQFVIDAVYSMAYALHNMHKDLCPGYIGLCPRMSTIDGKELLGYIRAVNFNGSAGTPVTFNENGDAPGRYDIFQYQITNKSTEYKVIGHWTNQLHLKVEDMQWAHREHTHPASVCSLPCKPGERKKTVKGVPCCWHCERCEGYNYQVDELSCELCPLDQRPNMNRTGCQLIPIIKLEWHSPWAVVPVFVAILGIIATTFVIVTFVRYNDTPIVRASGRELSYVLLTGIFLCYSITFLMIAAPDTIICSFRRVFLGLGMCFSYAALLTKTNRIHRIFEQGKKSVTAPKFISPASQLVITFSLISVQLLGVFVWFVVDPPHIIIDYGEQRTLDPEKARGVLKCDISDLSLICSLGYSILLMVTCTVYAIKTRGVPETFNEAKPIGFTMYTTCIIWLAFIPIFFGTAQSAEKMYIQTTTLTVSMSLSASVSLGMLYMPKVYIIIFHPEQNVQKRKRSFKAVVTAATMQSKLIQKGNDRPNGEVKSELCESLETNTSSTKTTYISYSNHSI

For `Cc1cccc(NC(=O)c2cc(Oc3ccnn3C)cc(C)n2)n1`, the Fu entry in [1] is reported as “Not_determined(Unstable)”. Besides, the “K(p,uu,brain)” value in data set [2] is “Not_determined(Unstable)”.
Consider `Cc1cccc(NC(=O)c2cc(Oc3cc(C)nn3C)cc(C)n2)n1`, for which the Fu entry in data set [1] is “Not_determined(Unstable)”. The “K(p,uu,brain)” value in [2] was “Not_determined(Unstable)”.
As for `Cc1cc(Oc2cnn(C)c2C(F)(F)F)cc(C(=O)Nc2nc(C)cs2)n1`, the Fu entry in data set [1] is recorded as “Not_determined(Unstable)”; in [3] it was 0.003; in [4], 0.004. Also, the “K(p,uu,brain)” value in data set [2] is “Not_determined(Unstable)”.
Regarding `Cc1cc(Oc2cnn(C)c2C(F)(F)F)cc(C(=O)Nc2ccc(F)cn2)n1`, the values for the Fu result in data set [1] and in data set [3] were “Not_determined(Unstable)” and 0.002, respectively. For the same compound, the “K(p,uu,brain)” value in [2] is “Not_determined(Unstable)”.
Turning to `Cc1cccc(NC(=O)c2cc(Oc3cnn(C)c3C(F)(F)F)cc(C)n2)n1`, in data set [1], the Fu result was “Not_determined(Unstable)”. The “K(p,uu,brain)” value in data set [2] was “Not_determined(Unstable)”.
In the case of `Cc1cc(Oc2ccnn2C)cc(C(=O)Nc2nc(C)cs2)n1`, the Fu in data set [1] was found to be 0.219.
Consider `Cc1cc(Oc2cnn(C)c2)cc(C(=O)Nc2ccc(F)cn2)n1`, for which the Drug metabolism entry in data set [5], in data set [9], in data set [10] and in data set [13] was “metabolite_detected” in each case. In addition, the outcome in data set [6], in [7], in [8], in data set [11] and in data set [12] was inactive. The Imax in data set [14] was 58%.
